Experiment [1] concerns HepG2/Dox. The experiment is described as follows: Reversal of P-glycoprotein-mediated multidrug resistance in human HepG2/Dox cells assessed as increase in sensitivity at 19.6 uM in presence of vinblastine. Type of experiment: cell-based. In outline:
(§1)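 Resistance reversal by SRB assay. IC50s of doxorubicin, vinblastine, puromycin or paclitaxel were measured with or without modulator, with modulator alone as negative control and verapamil as positive control. Fold sensitization is the ratio of drug IC50 without modulator to drug IC50 with it. HepG2/Dox cells were kept drug-free for at least 7 days before use. Assays were run at least three times (mean ± SD).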

Experiment [2] relates to HepG2/Dox. Description: Reversal of P-glycoprotein-mediated multidrug resistance in human HepG2/Dox cells assessed as increase in sensitivity at 39.2 uM in presence of paclitaxel. The class given is cell-based. In outline:
as §1

Experiment [3] has as its system HepG2/Dox. Description: Reversal of P-glycoprotein-mediated multidrug resistance in human HepG2/Dox cells assessed as increase in sensitivity at 39.2 uM in presence of puromycin. The class given is cell-based. Summed up:
as §1

The test system of experiment [4] is HepG2/Dox. Description: Reversal of P-glycoprotein-mediated multidrug resistance in human HepG2/Dox cells assessed as increase in sensitivity at 19.6 uM in presence of paclitaxel. Type of experiment: cell-based. In outline: as §1
Experiment [5] has as its system HepG2. The experiment is described as follows: Reversal of P-glycoprotein-mediated drug resistance in human HepG2 cells assessed as increase in sensitivity at 39.2 uM in presence of doxorubicin. Type of experiment: cell-based. Summed up:
as §1

Experiment [6] deals with HepG2/Dox. Description: Reversal of P-glycoprotein-mediated multidrug resistance in human HepG2/Dox cells assessed as increase in sensitivity at 39.2 uM in presence of doxorubicin. The class given is cell-based. In outline: as §1
Experiment [7] relates to HepG2. Description: Growth inhibition of doxorubicin-sensitive human HepG2 cells at 80 uM. The class given is functional. Summed up: (§2)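 SRB growth assay. HepG2 and HepG2/Dox cells were grown in RPMI 1640 with 10% FBS at 37 °C and 5% CO2; resistant cells were kept drug-free for at least 7 days before use. IC50 was taken from the SRB assay, with at least three repeats, reported as mean ± SD.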

Experiment [8] deals with HepG2/Dox. Description: Reversal of P-glycoprotein-mediated multidrug resistance in human HepG2/Dox cells assessed as increase in sensitivity at 19.6 uM in presence of doxorubicin. Type of experiment: cell-based. In outline: as §1
The subject of experiment [9] is HepG2/Dox. Description: Reversal of P-glycoprotein-mediated multidrug resistance in human HepG2/Dox cells assessed as increase in sensitivity at 39.2 uM in presence of vinblastine. Type of experiment: cell-based. In outline: as §1
The test system of experiment [10] is HepG2/Dox. The experiment is described as follows: Reversal of P-glycoprotein-mediated multidrug resistance in human HepG2/Dox cells assessed as increase in sensitivity at 19.6 uM in presence of puromycin. The class given is cell-based. Summed up:
as §1

Experiment [11] relates to HepG2. The experiment is described as follows: Reversal of P-glycoprotein-mediated drug resistance in human HepG2 cells assessed as increase in sensitivity at 39.2 uM in presence of vinblastine. Type of experiment: cell-based. Summed up:
as §1

Experiment [12] deals with HepG2. The experiment is described as follows: Reversal of P-glycoprotein-mediated drug resistance in human HepG2 cells assessed as increase in sensitivity at 39.2 uM in presence of puromycin. The class given is cell-based. Summed up: as §1
For experiment [13], the system named is HepG2. The experiment is described as follows: Reversal of P-glycoprotein-mediated drug resistance in human HepG2 cells assessed as increase in sensitivity at 39.2 uM in presence of paclitaxel. The class given is cell-based. In outline:
as §1

Experiment [14] is described as follows: Growth inhibition of multidrug resistant human HepG2/Dox cells at 80 uM. Type of experiment: functional. In outline: as §2
Experiment [15] in a line: Cell cycle arrest in multidrug resistant human HepG2/Dox cells assessed as accumulation in subG1 phase at 50 uM. Type of experiment: functional, cell-based. Summed up:
(§3)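 Flow-cytometric cell-cycle profiling. About 2 × 10^5 cells were seeded per dish and left overnight, then exposed to medium with or without drug for 48 h. Cells were fixed in 70% EtOH at -20 °C overnight and treated with RNase A (100 µg/mL, 37 °C, 30 min). They were then stained with propidium iodide (40 µg/mL final) at room temperature for 5-10 min and read on a FACSCalibur.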

Experiment [16] in a line: Cell cycle arrest in multidrug resistant human HepG2/Dox cells assessed as accumulation in G2/M phase at 1 uM. The class given is functional, cell-based. Summed up: as §3
Experiment [17] in a line: Cell cycle arrest in multidrug resistant human HepG2/Dox cells assessed as accumulation in G2/M phase at 10 uM. Type of experiment: functional, cell-based. In outline: as §3
Experiment [18] deals with HepG2. Description: Cell cycle arrest in human HepG2 cells assessed as accumulation in subG1 phase at 0.2 uM. The class given is functional. Summed up: (§4)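 Cells seeded at about 2 × 10^5 per dish and left overnight, then exposed to drug for 48 h. Collected, washed in PBS, fixed in 70% EtOH at -20 °C overnight, treated with RNase A (100 µg/mL) at 37 °C for 30 min, stained with propidium iodide (40 µg/mL final) at room temperature, and phase distribution read by flow cytometry.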

Experiment [19] in a line: Cell cycle arrest in multidrug resistant human HepG2/Dox cells assessed as accumulation in subG1 phase at 10 uM. Type of experiment: functional, cell-based. Summed up:
as §3

Experiment [20] is described as follows: Cell cycle arrest in multidrug resistant human HepG2/Dox cells assessed as accumulation in S phase at 10 uM. Type of experiment: functional, cell-based. Summed up: as §3
The test system of experiment [21] is HepG2. Description: Cell cycle arrest in human HepG2 cells assessed as accumulation in G2/M phase at 0.2 uM. Type of experiment: functional. In outline:
as §4

Experiment [22] in a line: Cell cycle arrest in multidrug resistant human HepG2/Dox cells assessed as accumulation in G0/G1 phase at 50 uM. Type of experiment: functional, cell-based. In outline: as §3
The nature of experiment [23]: Cell cycle arrest in multidrug resistant human HepG2/Dox cells assessed as accumulation in G0/G1 phase at 1 uM. The class given is functional, cell-based. Summed up:
as §3

A short description of experiment [24]: Cell cycle arrest in multidrug resistant human HepG2/Dox cells assessed as accumulation in S phase at 1 uM. Type of experiment: functional, cell-based. Summed up: as §3
Experiment [25] concerns HepG2. The experiment is described as follows: Cell cycle arrest in human HepG2 cells assessed as accumulation in G0/G1 phase at 0.2 uM. Type of experiment: functional. Summed up:
as §4

Experiment [26] in a line: Cell cycle arrest in multidrug resistant human HepG2/Dox cells assessed as accumulation in G0/G1 phase at 10 uM. The class given is functional, cell-based. In outline: as §3
For experiment [27], the system named is HepG2. Description: Growth inhibition of human HepG2 cells after 72 hrs by SRB assay. Type of experiment: functional, cell-based. The settings on record: HepG2, 72 h. Summed up: (§5)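 SRB growth assay giving IC50 values from at least three repeat experiments, reported as mean ± SD. HepG2/Dox is a doxorubicin-selected Pgp-overexpressing subline kept in 1.2 µM doxorubicin and grown drug-free for at least 7 days before use. Both lines grown in RPMI 1640 with 10% FBS at 37 °C, 5% CO2.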
(In general: The SRB assay estimates cell density from bound dye.)

A short description of experiment [28]: Cell cycle arrest in multidrug resistant human HepG2/Dox cells assessed as accumulation in G2/M phase at 50 uM. Type of experiment: functional, cell-based. In outline:
as §3

Experiment [29] is described as follows: Growth inhibition of multidrug resistant human HepG2/Dox cells after 72 hrs by SRB assay. The class given is functional, cell-based. In outline:
as §5

Experiment [30] is described as follows: Cell cycle arrest in multidrug resistant human HepG2/Dox cells assessed as accumulation in S phase at 50 uM. Type of experiment: functional, cell-based. In outline: as §3
The nature of experiment [31]: Cell cycle arrest in multidrug resistant human HepG2/Dox cells assessed as accumulation in subG1 phase at 1 uM. Type of experiment: functional, cell-based. Summed up: as §3
Experiment [32] relates to HepG2. The experiment is described as follows: Cell cycle arrest in human HepG2 cells assessed as accumulation in S phase at 0.2 uM. The class given is functional. Summed up:
as §4

With `CC(=O)O[C@@H]1[C@@H](OC(=O)c2ccccc2)[C@@H]2[C@@]3(C)CC[C@H](O)C[C@@H]3CC[C@]23O[C@@]32CC[C@@H](C(C)=O)[C@@]12C` [11ALPHA-O-BENZOYL-12BETA-O-ACETYLTENACIGENIN B], the Ratio IC50 in the experiment with HepG2/Dox [1] is 13; with HepG2/Dox [2], 326; in the experiment with HepG2/Dox [3] it was 15.5; with HepG2/Dox [4], 42.4; with HepG2 [5], 1.2; in the experiment on HepG2/Dox [6] it was 15.6. Further, the Ratio IC50 in the experiment on HepG2/Dox [8] is 10.1; with HepG2/Dox [9], 53.1; in the experiment on HepG2/Dox [10], 8.1; in the experiment with HepG2 [11], 0.9; with HepG2 [12] it was 1; with HepG2 [13] it was 1. Further, the inhibition at 80 µM (with HepG2 [7]; in experiment [14]) was 50% throughout.
Take `COc1cccc2c1C(=O)c1c(O)c3c(c(O)c1C2=O)C[C@@](O)(C(=O)CO)C[C@@H]3O[C@H]1C[C@H](N)[C@H](O)[C@H](C)O1` [DOXORUBICIN]: the Activity in experiment [15] is 4.9%; in experiment [16], 33.5%; in [17], 60.8%; in the experiment with HepG2 [18] it was 0.9%; in experiment [19], 3.4%; in experiment [20], 6.9%. Also, the Activity is 76.6% in the experiment with HepG2 [21]; 12% in experiment [22]; 51.3% in [23]; 7.7% in [24]; 4.9% with HepG2 [25]; 24.8% in [26]. Also, the Activity in experiment [28] turned out to be 73.4%; in experiment [30], 5.6%; in [31] it was 2.4%; in the experiment with HepG2 [32], 8.9%. In addition, the IC50 with HepG2 [27] came out at 170 nM; in [29], 8600 nM.
Regarding `CC(=O)O[C@H]1C(=O)[C@@]2(C)[C@H]([C@H](OC(=O)c3ccccc3)[C@]3(O)C[C@H](OC(=O)[C@H](O)[C@@H](NC(=O)c4ccccc4)c4ccccc4)C(C)=C1C3(C)C)[C@]1(OC(C)=O)CO[C@@H]1C[C@@H]2O` [PACLITAXEL], the figures for the IC50 (with HepG2 [27]; in experiment [29]) were 5.9 nM and 1400 nM, respectively.
The like results for `COc1ccc(C[C@H](N)C(=O)N[C@H]2[C@@H](O)[C@H](n3cnc4c(N(C)C)ncnc43)O[C@@H]2CO)cc1` [PUROMYCIN] were, in that order, 210 nM and 20200 nM.
For `CC[C@]1(O)C[C@@H]2CN(CCc3c([nH]c4ccccc34)[C@@](C(=O)OC)(c3cc4c(cc3OC)N(C)[C@H]3[C@@](O)(C(=O)OC)[C@H](OC(C)=O)[C@]5(CC)C=CCN6CC[C@]43[C@@H]65)C2)C1` [VINBLASTINE] the same measures were 0.26 nM and 260 nM.

Usually inhibition stands for the share of the control response that was lost under treatment. Higher therefore signals a response far below the control. Broadly, the IC50 is the concentration needed to halve the response being measured. Lower therefore signals inhibition by little substance.

Values taken from ChEMBL document CHEMBL1157421, “Tenacigenin B derivatives reverse P-glycoprotein-mediated multidrug resistance inHepG2/Dox cells” (J Nat Prod, 2008).
